Assay results from ChEMBL document CHEMBL3102696, “Synthesis/biological evaluation of hydroxamic acids and their prodrugs as inhibitors for Botulinum neurotoxin A light chain” (Bioorg Med Chem, 2014).
pEC50, pIC50, pKi: −log10 of the molar value. Activity calls are given as the source filed them. The calls are words filed in the database; no cut-off is given here.

What was measured:
[1] = Cytotoxicity against human induced pluripotent stem cell-derived neurons at 200 uM; conditions: induced pluripotent stem cell-derived neuron
[2] = Cytotoxicity against human induced pluripotent stem cell-derived neurons at 1 mM; conditions: induced pluripotent stem cell-derived neuron, 1000 µM
[3] = biological target: Botulinum neurotoxin type A (Clostridium botulinum) (UniProt P0DPI0); conditions: Hall A hyper
[4] = biological target: T1, Botulinum neurotoxin type A (Clostridium botulinum, UniProt P0DPI0); set-up: species or system Hall A hyper
[5] = biological target: Botulinum neurotoxin type A (Clostridium botulinum) (UniProt P0DPI0); conditions: Hall A hyper; remark: listed apart in the source
[6] = biological target: T1, Botulinum neurotoxin type A; assay: Inhibition of Clostridium botulinum BoNT/A light chain (1 to 425 amino acids) by FRET method
In short: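 Recombinant truncated light chain (residues 1–425) at 37 nM, incubated with SNAPtide, a 13mer SNAP-25 pseudosubstrate carrying a FITC fluorophore and a DABCYL quencher. Cleavage read as FRET fluorescence.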

[7] = biological target: T1, Botulinum neurotoxin type A; assay: Inhibition of Clostridium botulinum BoNT/A light chain (1 to 425 amino acids) by LC-MS analysis
[8] = Cytotoxicity against human induced pluripotent stem cell-derived neurons at 150 uM; conditions: induced pluripotent stem cell-derived neuron
[9] = biological target: Botulinum neurotoxin type A (Clostridium botulinum) (UniProt P0DPI0); conditions: Hall A hyper; remark: listed apart in the source

Chain of Botulinum neurotoxin type A (Clostridium botulinum) (P0DPI0 2-448 limits assumed): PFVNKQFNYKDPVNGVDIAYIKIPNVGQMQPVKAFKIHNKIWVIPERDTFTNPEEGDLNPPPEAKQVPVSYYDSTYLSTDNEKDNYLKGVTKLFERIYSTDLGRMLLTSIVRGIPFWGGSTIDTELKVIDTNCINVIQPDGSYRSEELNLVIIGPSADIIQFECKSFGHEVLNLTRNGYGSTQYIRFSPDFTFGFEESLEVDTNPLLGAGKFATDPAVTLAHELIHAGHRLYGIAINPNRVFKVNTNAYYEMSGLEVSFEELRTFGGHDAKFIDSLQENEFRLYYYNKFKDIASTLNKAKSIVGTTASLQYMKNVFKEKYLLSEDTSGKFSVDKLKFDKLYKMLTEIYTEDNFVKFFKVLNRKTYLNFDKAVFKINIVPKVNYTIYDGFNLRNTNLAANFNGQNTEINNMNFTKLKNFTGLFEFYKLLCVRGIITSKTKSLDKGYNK
T1 sequence (P0DPI0 2-448 limits assumed): as above

SMILES: O=C(CC(CCO)c1ccc(Cl)cc1Cl)NO (stereo not drawn)
- Activity [1]: Non-toxic

SMILES: O=C(CC(CCOCc1ccccc1)c1ccc(Cl)cc1Cl)NOC(=O)NCc1ccccc1 (stereo not drawn)
- Activity [2]: Toxic
- inhibition [3]: inactive

SMILES: O=C(CC(CCOCC12CC3CC(CC(Br)(C3)C1)C2)c1ccc(Cl)cc1Cl)NOC(=O)NCc1ccccc1 (stereo not drawn)
- pEC50 [4]: < 3.00

SMILES: O=C(CC(CCO)c1ccc(Cl)cc1Cl)NOC(=O)NCc1ccccc1 (stereo not drawn)
- inhibition [5]: Active

SMILES: COc1cc(F)ccc1NC(=O)CC(CC(=O)NO)c1ccc(Cl)cc1Cl (stereo not drawn)
- pIC50 [6]: 5.96
- pKi [7]: 6.00

SMILES: O=C(CC(CCOCCc1ccc(F)cc1)c1ccc(Cl)cc1Cl)NOC(=O)NCc1ccccc1 (stereo not drawn)
- Activity [2]: Toxic
- inhibition [3]: inactive

SMILES: Cc1ccccc1NC(=O)CC(CC(=O)NO)c1ccc(Cl)cc1Cl (stereo not drawn)
- pIC50 [6]: 5.70

SMILES: O=C(CC(CC(=O)NCCc1ccc(F)cc1)c1ccc(Cl)cc1Cl)NO (stereo not drawn)
- pIC50 [6]: 5.59

SMILES: C=CCOCCC(CC(=O)NO)c1ccc(Cl)cc1Cl (stereo not drawn)
- pIC50 [6]: 5.27

SMILES: COc1ccc(CCNC(=O)CC(CC(=O)NO)c2ccc(Cl)cc2Cl)cc1 (stereo not drawn)
- pIC50 [6]: 5.17

SMILES: Cc1ccccc1NC(=O)CC(CC(=O)NOC(=O)NCc1ccccc1)c1ccc(Cl)cc1Cl (stereo not drawn)
- pEC50 [4]: 3.68

SMILES: O=C(CC(CCOCCc1ccc(F)cc1)c1ccc(Cl)cc1Cl)NO (stereo not drawn)
- pIC50 [6]: 6.01
- pKi [7]: 5.68

SMILES: O=C(CC(CC(=O)Nc1ccc(Br)cc1)c1ccc(Cl)cc1Cl)NOC(=O)NCc1ccccc1 (stereo not drawn)
- pEC50 [4]: 3.70

SMILES: O=C(CC(CCOCc1ccccc1)c1ccc(Cl)cc1Cl)NO (stereo not drawn)
- pIC50 [6]: 5.54

SMILES: O=C(CC(CC(=O)Nc1ccc(Br)cc1)c1ccc(Cl)cc1Cl)NO (stereo not drawn)
- pIC50 [6]: 5.19

SMILES: O=C(CC(CCOCC12CC3CC(CC(Br)(C3)C1)C2)c1ccc(Cl)cc1Cl)NO (stereo not drawn)
- pIC50 [6]: 4.89

SMILES: O=C(CC(CC(=O)NCCC1CC1)c1ccc(Cl)cc1Cl)NO (stereo not drawn)
- pIC50 [6]: 5.04

SMILES: O=C(/C=C/c1ccc(Cl)cc1Cl)NOC(=O)NCc1ccccc1
- Activity [8]: Toxic
- inhibition [9]: inactive
